Test results as given in ChEMBL document CHEMBL3421565, “β-D-2'-C-Methyl-2,6-diaminopurine Ribonucleoside Phosphoramidates are Potent and Selective Inhibitors of Hepatitis C Virus (HCV) and Are Bioconverted Intracellularly to Bioactive 2,6-Diaminopurine and Guanosine 5'-Triphosphate Forms” (J Med Chem, 2015).
Active and inactive are the calls of the source. No cut-off for these calls is given here.

Key:
Hepatitis C virus = experiment: Antiviral activity against HCV infected in human HuH7 cells assessed as reduction in replicon RNA levels incubated for 5 days by RT-PCR assay; assay type: functional, organism-based, Hepacivirus hominis; settings: Huh-7, 120 h
Summary of the method: (§1)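 Huh-7 clone B cells carrying HCV replicon RNA, seeded at 3000 cells/well; compounds added in dose response in triplicate right after seeding. Incubated 5 days at 37 °C, 5% CO₂. Total RNA extracted; replicon RNA and rRNA internal control co-amplified by one-step multiplex real-time RT-PCR. Antiviral effect taken as ΔCt versus no-drug control; cytotoxicity read from rRNA reduction.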

Vero = experiment: (§2) Cytotoxicity against African green monkey Vero cells assessed as reduction in cell viability incubated for 5 days by Cell-titer 96 aqueous one solution cell proliferation assay; assay type: cell-based; settings: chlorocebus sabaeus, vero, 120 h
HepG2 [1] = experiment: Mitochondrial toxicity in human HepG2 cells assessed as effect on mitochondrial cytochrome c oxidase subunit 2 DNA level incubated for 14 days by real-time PCR method; assay type: cell-based; settings: hepg2, 336 h
Summary of the method: (§3)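 HepG2 cells in DMEM with 4.5 g/L glucose and 10% heat-inactivated FBS, seeded at 5000 cells/well on collagen; compounds added 1 day later at final 1–50 μM. Medium and compound renewed every 3–4 days for 14 days; duplicates in two independent experiments. COXII mtDNA and nuclear β-actin DNA measured by real-time PCR, normalised to untreated control; IC₅₀ calculated.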

HepG2 [2] = experiment: Mitochondrial toxicity in human HepG2 cells assessed as effect on nuclear beta-actin DNA level incubated for 14 days by real-time PCR method; assay type: cell-based; settings: hepg2, 336 h; summary of the method: as §3
HepG2 [3] = experiment: Mitochondrial toxicity in human HepG2 cells assessed as induction of lactic acid levels at 1 uM incubated for 14 days; assay type: cell-based; settings: hepg2, 336 h
Summary of the method: (§4)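 After 14 days of HepG2 exposure to compound (same culture regimen as the mtDNA assay), lactic acid in culture supernatant quantified with a D-/L-lactic acid kit by absorbance. Results expressed as % lactic acid over % nuclear DNA (β-actin control); mean of triplicates from a single plate.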

HepG2 [4] = experiment: Mitochondrial toxicity in human HepG2 cells assessed as induction of lactic acid levels at 10 uM incubated for 14 days; assay type: cell-based; settings: hepg2, 336 h; summary of the method: as §4
HepG2 [5] = experiment: Mitochondrial toxicity in human HepG2 cells assessed as induction of lactic acid levels at 50 uM incubated for 14 days; assay type: cell-based; settings: hepg2, 336 h; summary of the method: as §4
[6] = Drug metabolism in human HuH7 cells assessed as 2'-C-Me-DAPN-TP level per million cells at 50 uM incubated for 4 hrs at 37 degC by LC-MS/MS method; assay type: ADME, cell-based; settings: huh-7, 4 h
Summary of the method: (§5)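 Huh-7 cells (after attachment) or freshly plated primary human hepatocytes (after overnight acclimatation), 1 × 10⁶ cells/well, exposed to 50 μM compound for 4 h at 37 °C. Cells washed twice with ice-cold PBS and extracted overnight at −20 °C in 70% methanol containing 20 nM ddATP. Mono-, di- and triphosphates quantified by LC–MS/MS as pmol/10⁶ cells; three replicates.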

[7] = Drug metabolism in human HuH7 cells assessed as 2'-C-Me-GTP level at 50 uM incubated for 4 hrs at 37 degC by LC-MS/MS method; assay type: ADME, cell-based; settings: huh-7, 4 h; summary of the method: as §5
[8] = Drug metabolism in human primary hepatocytes assessed as 2'-C-Me-DAPN-TP level at 50 uM incubated for 4 hrs at 37 degC by LC-MS/MS method; assay type: ADME, cell-based, Hepatocyte; summary of the method: as §5
[9] = Cytotoxicity against human HuH7 cells assessed as reduction in rRNA levels incubated for 5 days by RT-PCR assay; assay type: cell-based, Huh-7; settings: for CC50: huh-7, 120 h; summary of the method: as §1
PBMC = experiment: (§6) Cytotoxicity against human PBMC assessed as reduction in cell viability incubated for 5 days by Cell-titer 96 aqueous one solution cell proliferation assay; assay type: cell-based; settings: pbmc, 120 h
CCRF-CEM = experiment: (§7) Cytotoxicity against human CEM cells assessed as reduction in cell viability incubated for 5 days by Cell-titer 96 aqueous one solution cell proliferation assay; assay type: cell-based; settings: ccrf-cem, 120 h
Hepacivirus hominis [10] = experiment: Inhibition of HCV C-terminal His-tagged NS5Bdelta21 enzyme assessed as reduction in NS5B-mediated RNA polymerization using [32P]-GpG primer, RNA template and rNTP nucleotide mix incubated for 120 mins by PAGE method
Summary of the method: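 Purified NS5BΔ21 (C-terminal His tag), 1 μM, at 30 °C with 1 μM 20-mer RNA template and 1 μM ³²P-GpG primer. Buffer was 40 mM Tris pH 7.5, 6 mM NaCl, 2 mM MgCl₂. Started with 10 μM NTP mix, 1 μM competing NTP and triphosphate inhibitor at 0–100 μM. Products run on 20% denaturing PAGE and quantified; IC₅₀ calculated.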

Hepacivirus hominis [11] = experiment: Inhibition of HCV C-terminal His-tagged NS5Bdelta21 enzyme assessed as induction of pausing at sites of GMP incorporation during NS5B-mediated RNA polymerization using [32P]-GpG primer, RNA template and rNTP nucleotide mix incubated for 120 mins by PAGE method
Summary of the method: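 Purified NS5BΔ21 (C-terminal His tag), 1 μM, at 30 °C with 1 μM 20-mer RNA template and 1 μM ³²P-GpG primer. Buffer was 40 mM Tris pH 7.5, 6 mM NaCl, 2 mM MgCl₂. Started with 10 μM NTP mix, 1 μM competing NTP and triphosphate inhibitor at 0–100 μM. Stopped at 120 min with EDTA/formamide. Products run on 20% denaturing PAGE and quantified; IC₅₀ calculated.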

Hepatocyte [12] = experiment: Drug level in human primary hepatocytes treated with 50 uM Ethyl 3-(2-(((R)-(((2R,3R,4R,5R)-5-(2,6-Diamino-9H-purin-9-yl)-3,4-dihydroxy-4-methyltetrahydrofuran-2-yl)methoxy)(((S)-1-ethoxy-1-oxopropan-2-yl)amino)phosphoryl)oxy)phenyl)-propanoate assessed as compound formation incubated for 4 hrs at 37 degC by LC-MS/MS method; assay type: ADME, cell-based
Summary of the method: (§8)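 Freshly plated primary human hepatocytes seeded at 1 × 10⁶ per well and acclimated overnight, then given 50 μM compound for 4 h at 37 °C. After two ice-cold PBS washes, extraction ran overnight at −20 °C in 70% methanol with 20 nM ddATP. Dried extracts went to LC–MS/MS for intracellular metabolites, as three replicates from one plate, ±SD.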

[13] = Drug level in human HuH7 cells treated with 50 uM Ethyl 3-(2-(((R)-(((2R,3R,4R,5R)-5-(2,6-Diamino-9H-purin-9-yl)-3,4-dihydroxy-4-methyltetrahydrofuran-2-yl)methoxy)(((S)-1-ethoxy-1-oxopropan-2-yl)amino)phosphoryl)oxy)phenyl)-propanoate assessed as compound formation incubated for 4 hrs at 37 degC by LC-MS/MS method; assay type: ADME, cell-based; settings: huh-7, 4 h
Summary of the method: (§9)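 Huh-7 cells seeded at 1 × 10⁶ per well and exposed to 50 μM compound after attachment, 4 h at 37 °C. Cells washed twice with ice-cold PBS, then extracted overnight at −20 °C in 70% methanol containing 20 nM ddATP. Supernatants were dried and analysed by LC–MS/MS for parent nucleoside and its mono-, di- and triphosphates (pmol/10⁶ cells).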

Hepatocyte [14] = experiment: Drug level in human primary hepatocytes treated with 50 uM beta-D-2,6-diaminopurine nucleoside assessed as compound formation incubated for 4 hrs at 37 degC by LC-MS/MS method; assay type: ADME, cell-based; summary of the method: as §8
[15] = Drug level in human HuH7 cells treated with 50 uM beta-D-2,6-diaminopurine nucleoside assessed as compound formation incubated for 4 hrs at 37 degC by LC-MS/MS method; assay type: ADME, cell-based; settings: huh-7, 4 h; summary of the method: as §9
[16] = Drug level in human HuH7 cells treated with 50 uM Isopropyl 3-(2-(((S)-(((2R,3S,4R,5R)-5-(2,6-Diamino-9H-purin-9-yl)-3,4-dihydroxy-4-methyltetrahydrofuran-2-yl)methoxy)-(((S)-1-isopropoxy-1-oxopropan-2-yl)amino)phosphoryl)oxy)-phenyl)propanoate 15c(Sp) and Isopropyl 3-(2-(((R)-(((2R,3S,4R,5R)-5-(2,6-Diamino-9H-purin-9-yl)-3,4-dihydroxy-4-methyltetrahydrofuran-2-yl)methoxy)(((S)-1-isopropoxy-1-oxopropan-2-yl)amino)phosphoryl)oxy)phenyl)propanoate assessed as compound formation incubated for 4 hrs at 37 degC by LC-MS/MS method; assay type: ADME, cell-based; settings: huh-7, 4 h; summary of the method: as §9
Hepatocyte [17] = experiment: Drug level in human primary hepatocytes treated with 50 uM Isopropyl 3-(2-(((S)-(((2R,3S,4R,5R)-5-(2,6-Diamino-9H-purin-9-yl)-3,4-dihydroxy-4-methyltetrahydrofuran-2-yl)methoxy)-(((S)-1-isopropoxy-1-oxopropan-2-yl)amino)phosphoryl)oxy)-phenyl)propanoate 15c(Sp) and Isopropyl 3-(2-(((R)-(((2R,3S,4R,5R)-5-(2,6-Diamino-9H-purin-9-yl)-3,4-dihydroxy-4-methyltetrahydrofuran-2-yl)methoxy)(((S)-1-isopropoxy-1-oxopropan-2-yl)amino)phosphoryl)oxy)phenyl)propanoate assessed as compound formation incubated for 4 hrs at 37 degC by LC-MS/MS method; assay type: ADME, cell-based; summary of the method: as §8
[18] = as §6; assay type: cell-based; settings: PBMC
[19] = as §7; assay type: cell-based, CCRF-CEM; settings: CEM cells (CCRF-CEM)
[20] = as §2; assay type: cell-based; settings: chlorocebus sabaeus, Vero cells
HepG2 [21] = experiment: Toxicity in human HepG2 cells assessed as increase in cell death at 10 uM; assay type: cell-based; settings: hepg2, 10 µM

| SMILES | EC50 (Hepatitis C virus) | EC90 (Hepatitis C virus) | CC50 (Vero) | CC50 (HepG2 [1]) | CC50 (HepG2 [2]) | Activity (HepG2 [3]) | Activity (HepG2 [4]) | Activity (HepG2 [5]) | CC50 [9] | CC50 (PBMC) | CC50 (CCRF-CEM) | other results |
| --- | --- | --- | --- | --- | --- | --- | --- | --- | --- | --- | --- | --- |
| CC(C)OC(=O)CCc1ccccc1OP(=O)(N[C@@H](C)C(=O)OC(C)C)OC[C@H]1O[C@@H](n2cnc3c(N)nc(N)nc32)[C@](C)(O)[C@H]1O (stereo partly drawn) | 0.7 µM | 2.5 µM | > 100 µM | > 50 µM | > 50 µM | 90% | 81% | 80% |  |  |  | Drug metabolism [6]: metabolite_detected; Drug metabolism [7]: metabolite_detected; Drug metabolism [8]: metabolite_detected |
| Nc1ccn([C@@H]2CS[C@H](CO)O2)c(=O)n1 [LAMIVUDINE] |  |  |  | > 10 µM | > 10 µM |  | 91% |  |  |  |  |  |
| C[C@@]1(O)[C@H](O)[C@@H](CO)O[C@H]1n1cnc2c(N)nc(N)nc21 | 5.4 µM | > 10 µM | > 100 µM | > 50 µM | > 50 µM | 110% | 170% | 110% | > 33 µM | > 100 µM | > 100 µM |  |
| C[C@@]1(O)[C@H](O)[C@@H](COP(=O)(O)OP(=O)(O)OP(=O)(O)O)O[C@H]1n1cnc2c(=O)[nH]c(N)nc21 [INX-09114] |  |  |  |  |  |  |  |  |  |  |  | inhibition (Hepacivirus hominis [10]): Dose-dependent effect; inhibition (Hepacivirus hominis [11]): Active; Drug metabolism (Hepatocyte [12]): metabolite_detected; Drug metabolism [13]: metabolite_detected; Drug metabolism (Hepatocyte [14]): metabolite_detected; Drug metabolism [15]: metabolite_detected; Drug metabolism [16]: metabolite_detected; Drug metabolism (Hepatocyte [17]): metabolite_detected |
| CCOC(=O)CCc1ccccc1OP(=O)(OC[C@H]1O[C@@H](n2cnc3c(N)nc(N)nc32)[C@](C)(O)[C@@H]1O)Oc1ccccc1CCC(=O)OCC | > 10 µM | > 10 µM |  |  |  |  |  |  |  |  |  | CC50 at 120 h ([9]; HuH7 cells): > 10 µM; CC50 at 120 h [18]: 64 µM; CC50 at 120 h [19]: 25 µM; CC50 at 120 h [20]: 90 µM |
| Nc1ccn([C@H]2CC[C@@H](CO)O2)c(=O)n1 [ZALCITABINE] |  |  |  | < 10 µM | < 10 µM |  | 220% |  |  |  |  |  |
| COc1nc(N)nc2c1ncn2[C@@H]1O[C@H](COP(=O)(N[C@@H](C)C(=O)OCC(C)(C)C)Oc2cccc3ccccc23)[C@@H](O)[C@@]1(C)O (stereo partly drawn) [BMS-986094] | 0.02 µM | 0.04 µM | 14 µM | 4.7 µM | < 1 µM | 190% |  |  | 0.8 µM | 4.7 µM | 8.7 µM | Activity (HepG2 [21]): Toxic |
| CCOC(=O)[C@H](C)NP(=O)(OC[C@H]1O[C@@H](n2cnc3c(N)nc(N)nc32)[C@](C)(O)[C@@H]1O)Oc1ccccc1 (stereo partly drawn) | 0.9 µM | 4 µM | > 100 µM | > 50 µM | > 50 µM | 100% | 140% | 90% | > 10 µM | > 100 µM | > 100 µM |  |
